From ChEMBL document CHEMBL3244382, “Structural requirements for antileukemic activity among the naturally occurring and semisynthetic maytansinoids” (J Med Chem, 1978)
Converted amounts (≈) assume the structure as drawn. The source made the active and inactive calls.

What was measured:
[1] = molecular target: Tubulin (Homo sapiens) (UniProt P68371+Q9H4B7+P0DPH7+P68366+Q13509+Q71U36+P04350+Q3ZCM7+P07437+P68363+Q9BQE3+Q6PEY2+Q13885+Q9BVA1+Q9BUF5); test: Inhibition of brain tubulin polymerization (unknown origin) at 37 degC by spectrophotometry
[2] = tested on: P388; test: Antitumor activity against mouse P388 cells allografted in PS mouse assessed as median survival time at 400 ug/kg relative to control; format: functional
Method in brief: (§1)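 P388 leukemia (PS) in mice, six mice started per dose group. Read-out is T/C: median survival time of the treated group divided by that of the untreated control group, expressed as a percent. The NIH protocol counts a compound as active when T/C > 125%.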

[3] = tested on: Mus musculus; test: Toxicity in PS mouse allografted with mouse P388 cells assessed as survival at 100 ug/kg after 4 days; format: organism-based; conditions: in vivo, 0.1 mg/kg, 96 h
Method in brief: (§2)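 PS (P388) leukemic mice, six started per dose group. Toxicity scored as survivors on the toxicity day over the number of mice started. The toxicity day is normally 4 days after the first injection.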

[4] = tested on: P388; test: Antitumor activity against mouse P388 cells allografted in PS mouse assessed as median survival time at 200 ug/kg relative to control; format: functional; method in brief: as §1
[5] = tested on: P388; test: Antitumor activity against mouse P388 cells allografted in PS mouse assessed as median survival time at 100 ug/kg relative to control; format: functional; method in brief: as §1
[6] = tested on: Mus musculus; test: Toxicity in PS mouse allografted with mouse P388 cells assessed as change in body weight at 200 ug/kg relative to control; format: organism-based; conditions: in vivo, 0.2 mg/kg
Method in brief: (§3)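 P388 (PS) leukemia in mice, 6 mice per dose group. Weight change is the difference in grams between treated and control animals. Survivors are recorded on toxicity day, normally 4 days after the first injection.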

[7] = tested on: P388; test: Antitumor activity against mouse P388 cells allografted in PS mouse assessed as median survival time at 50 ug/kg relative to control; format: functional; method in brief: as §1
[8] = tested on: Mus musculus; test: Toxicity in PS mouse allografted with mouse P388 cells assessed as survival at 400 ug/kg after 4 days; format: organism-based; conditions: in vivo, 0.4 mg/kg, 96 h; method in brief: as §2
[9] = tested on: KB; test: Cytotoxicity against human KB cells; format: functional; conditions: read-out: ED50 (the source's name)
[10] = tested on: Mus musculus; test: Toxicity in PS mouse allografted with mouse P388 cells assessed as change in body weight at 100 ug/kg relative to control; format: organism-based; conditions: in vivo, 0.1 mg/kg; method in brief: as §3
[11] = tested on: Mus musculus; test: Toxicity in PS mouse allografted with mouse P388 cells assessed as survival at 50 ug/kg after 4 days; format: organism-based; conditions: in vivo, 0.05 mg/kg, 96 h; method in brief: as §2
[12] = tested on: Mus musculus; test: Toxicity in PS mouse allografted with mouse P388 cells assessed as change in body weight at 50 ug/kg relative to control; format: organism-based; conditions: in vivo, 0.05 mg/kg; method in brief: as §3
[13] = tested on: Mus musculus; test: Toxicity in PS mouse allografted with mouse P388 cells assessed as survival at 200 ug/kg after 4 days; format: organism-based; conditions: in vivo, 0.2 mg/kg, 96 h; method in brief: as §2
[14] = tested on: Paracentrotus lividus; test: Antimitotic activity against sea urchin eggs assessed as drug level causing inhibition of mitosis; format: functional; conditions: Egg
[15] = tested on: Mus musculus; test: Toxicity in PS mouse allografted with mouse P388 cells assessed as change in body weight at 400 ug/kg relative to control; format: organism-based; conditions: in vivo, 0.4 mg/kg; method in brief: as §3
[16] = tested on: Mus musculus; test: Toxicity in PS mouse allografted with mouse P388 cells assessed as survival at 3.1 ug/kg after 4 days; format: organism-based; conditions: in vivo, 0.0031 mg/kg, 96 h; method in brief: as §2
[17] = tested on: P388; test: Antitumor activity against mouse P388 cells allografted in PS mouse assessed as median survival time at 25 ug/kg relative to control; format: functional; method in brief: as §1
[18] = tested on: Mus musculus; test: Toxicity in PS mouse allografted with mouse P388 cells assessed as survival at 1.6 ug/kg after 4 days; format: organism-based; conditions: in vivo, 0.0016 mg/kg, 96 h; method in brief: as §2
[19] = tested on: Mus musculus; test: Toxicity in PS mouse allografted with mouse P388 cells assessed as survival at 6.2 ug/kg after 4 days; format: organism-based; conditions: in vivo, 0.0062 mg/kg, 96 h; method in brief: as §2
[20] = tested on: Mus musculus; test: Toxicity in PS mouse allografted with mouse P388 cells assessed as survival at 12.5 ug/kg after 4 days; format: organism-based; conditions: in vivo, 0.0125 mg/kg, 96 h; method in brief: as §2
[21] = tested on: Mus musculus; test: Toxicity in PS mouse allografted with mouse P388 cells assessed as change in body weight at 3.1 ug/kg relative to control; format: organism-based; conditions: in vivo, 0.0031 mg/kg; method in brief: as §3
[22] = tested on: Mus musculus; test: Toxicity in PS mouse allografted with mouse P388 cells assessed as change in body weight at 25 ug/kg relative to control; format: organism-based; conditions: in vivo, 0.025 mg/kg; method in brief: as §3
[23] = tested on: Mus musculus; test: Toxicity in PS mouse allografted with mouse P388 cells assessed as survival at 25 ug/kg after 4 days; format: organism-based; conditions: in vivo, 0.025 mg/kg, 96 h; method in brief: as §2
[24] = tested on: P388; test: Antitumor activity against mouse P388 cells allografted in PS mouse assessed as median survival time at 6.2 ug/kg relative to control; format: functional; method in brief: as §1
[25] = tested on: P388; test: Antitumor activity against mouse P388 cells allografted in PS mouse assessed as median survival time at 1.6 ug/kg relative to control; format: functional; method in brief: as §1
[26] = tested on: Mus musculus; test: Toxicity in PS mouse allografted with mouse P388 cells assessed as change in body weight at 12.5 ug/kg relative to control; format: organism-based; conditions: in vivo, 0.0125 mg/kg; method in brief: as §3
[27] = tested on: P388; test: Antitumor activity against mouse P388 cells allografted in PS mouse assessed as median survival time at 3.1 ug/kg relative to control; format: functional; method in brief: as §1
[28] = tested on: P388; test: Antitumor activity against mouse P388 cells allografted in PS mouse assessed as median survival time at 12.5 ug/kg relative to control; format: functional; method in brief: as §1
[29] = tested on: Mus musculus; test: Toxicity in PS mouse allografted with mouse P388 cells assessed as change in body weight at 6.2 ug/kg relative to control; format: organism-based; conditions: in vivo, 0.0062 mg/kg; method in brief: as §3
[30] = tested on: Mus musculus; test: Toxicity in PS mouse allografted with mouse P388 cells assessed as change in body weight at 1.6 ug/kg relative to control; format: organism-based; conditions: in vivo, 0.0016 mg/kg; method in brief: as §3
[31] = tested on: Mus musculus; test: Toxicity in PS mouse allografted with mouse P388 cells assessed as change in body weight at 0.4 ug/kg relative to control; format: organism-based; conditions: in vivo, 0.0004 mg/kg
Method in brief: (§4)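 PS (P388 leukemia) mice, six per dose group. Toxicity read as the difference in grams between the weights of treated and control animals.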

[32] = tested on: P388; test: Antitumor activity against mouse P388 cells allografted in PS mouse assessed as median survival time at 0.8 ug/kg relative to control; format: functional; method in brief: as §1
[33] = tested on: P388; test: Antitumor activity against mouse P388 cells allografted in PS mouse assessed as median survival time at 0.4 ug/kg relative to control; format: functional; method in brief: as §1
[34] = tested on: Mus musculus; test: Toxicity in PS mouse allografted with mouse P388 cells assessed as change in body weight at 0.8 ug/kg relative to control; format: organism-based; conditions: in vivo, 0.0008 mg/kg; method in brief: as §4
[35] = tested on: Mus musculus; test: Toxicity in PS mouse allografted with mouse P388 cells assessed as survival at 0.4 ug/kg after 4 days; format: organism-based; conditions: in vivo, 0.0004 mg/kg, 96 h; method in brief: as §2
[36] = tested on: Mus musculus; test: Toxicity in PS mouse allografted with mouse P388 cells assessed as survival at 0.8 ug/kg after 4 days; format: organism-based; conditions: in vivo, 0.0008 mg/kg, 96 h; method in brief: as §2

Row | SMILES | inhibition [1] | T/C [2] | Activity [3] | T/C [4] | T/C [5] | Activity [6] | T/C [7] | Activity [8] | EC50 [9] | Activity [10] | Activity [11] | Activity [12] | Activity [13] | Activity [14] | Activity [15] | Activity [16] | T/C [17] | Activity [18] | Activity [19] | Activity [20] | also measured
1 | CCCS[C@]12C[C@H](OC(=O)N1)[C@@H](C)[C@@H]1O[C@@]1(C)[C@@H](OC(=O)[C@H](C)N(C)C(C)=O)CC(=O)N(C)c1cc(cc(OC)c1Cl)C/C(C)=C/C=C/[C@H]2OC | Active | 114% | Non-toxic | 114% | 114% | 0.1 g | 111% | Non-toxic | 0.18 ng/mL (≈ 0.24 nM) | 2.8 g | Non-toxic | -1.3 g | Non-toxic | 1 ×10⁻⁸ mol/L | -0.7 g |  |  |  |  |  | 
2 | COc1cc2cc(c1Cl)NC(=O)/C=C/C(C)=C/[C@H](C)[C@@H]1C[C@@](O)(NC(=O)O1)[C@H](OC)/C=C/C=C(\C)C2 | Active |  | Non-toxic | 104% | 120% | 1.2 g | 120% |  | 2 ng/mL (≈ 3.87 nM) | 0.8 g | Non-toxic | 1.8 g | Non-toxic | 1 ×10⁻⁸ mol/L |  | Non-toxic | 108% | Non-toxic | Non-toxic | Non-toxic | Activity [21]: 1.4 g; Activity [22]: -0.8 g; Activity [23]: Non-toxic; T/C [24]: 87%; T/C [25]: 104%; Activity [26]: 0.7 g; T/C [27]: 95%; T/C [28]: <80%; Activity [29]: 0.7 g; Activity [30]: 1 g
3 | COc1cc2cc(c1Cl)N(C)C(=O)C[C@H](OC(=O)[C@H](C)N(C)C(C)=O)[C@]1(C)O[C@H]1[C@H](C)[C@@H]1C[C@@](OC)(NC(=O)O1)[C@H](OC)/C=C/C=C(\C)C2 | Active | 139% | Non-toxic | 93% | 104% | -0.7 g | 101% | Non-toxic | 0.19 ng/mL (≈ 0.269 nM) | -0.9 g | Non-toxic | -2.3 g | Non-toxic | 1 ×10⁻⁸ mol/L | -0.9 g |  |  |  |  |  | 
4 | COc1cc2cc(c1Cl)N(C)C(=O)C[C@H](OC(=O)[C@H](C)N(C)C(C)=O)[C@]1(C)O[C@H]1[C@H](C)[C@@H]1C[C@@](O)(NC(=O)O1)[C@H](OC)/C=C/C=C(\C)C2 [MAYTANSINE] | Active |  | Non-toxic |  | <80% |  | 125% |  | 0.0061 ng/mL (≈ 0.00881 nM) | -0.4 g | Non-toxic | 0.3 g |  | 1 ×10⁻⁷ mol/L |  | Non-toxic | 220% | Non-toxic | Non-toxic | Non-toxic | Activity [21]: -0.1 g; Activity [31]: 1.7 g; Activity [22]: 0.6 g; Activity [23]: Non-toxic; T/C [24]: 195%; T/C [25]: 155%; T/C [32]: 145%; T/C [33]: 125%; Activity [26]: 1.6 g; T/C [27]: 165%; T/C [28]: 190%; Activity [29]: 1.3 g; Activity [34]: 1.4 g; Activity [35]: Non-toxic; Activity [36]: Non-toxic; Activity [30]: 1.6 g
